In PubChem BioAssay AID588629 (Broad Institute, 2011):
Inconclusive results are not listed. Calls of active or inactive are those of the source.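 How the source made its calls: active means every test run called active, with signal falling and half-effect dose at or below the top valid dose; inconclusive means test runs give conflicting calls; inactive means all test runs inactive.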

What follows are compounds tested against cAMP-dependent protein kinase catalytic subunit alpha (Homo sapiens) (UniProt P17612) (assay: PKA catalytic subunit inhibitors, dose response, biochemical, Caliper mobility shift, dry powder samples, set 2 (AID 588629)). Conditions: Recombinant PKA, peptide phosphorylation.
Outline: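 Times: Kinase reaction with compound, 1 h at room temperature | Material: His-tagged PKA catalytic domain | Quantity: 1.5 nM PKA | Read-out basis: % conversion and IC50 | Buffer or medium: MOPS pH 7 with Mg2+ | Signal: Microfluidic electrophoresis, EDTA-stopped endpoint | Reagent: Fluorescent Peptide 21 at 3 µM plus 12 µM ATP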

Row | IC50 [µM] | SMILES
1 | 3.66 | COc1cc(/C=C2\SC(=Nc3ccccc3Cl)NC2=O)ccc1O
2 | 6.73 | O=C(Nc1ccccc1-c1nc2ccccc2[nH]c1=O)c1cc2ccccc2s1
3 | 4.88 | O=C(Nc1ccccc1-c1nc2cc(Cl)c(Cl)cc2[nH]c1=O)c1cccs1
4 | 2.9 | COc1cc(/C=C2\SC(=NCc3ccccc3)NC2=O)ccc1O

Same assay, conditions: Recombinant PKA, peptide phosphorylation, at 10 µM (top of the series)

Row | % substrate conversion (lower = inhibition) | SMILES
5 | inactive | COc1cc(/C=C2\SC(=Nc3cccc(F)c3)NC2=O)ccc1O
6 | inactive | COc1ccccc1Nc1nc(O)c(/C=c2/ccc3c(c2)C=CN=3)s1
7 | inactive | O=C(Nc1ccccc1-c1nc2ccccc2[nH]c1=O)c1ccc(F)cc1
8 | inactive | O=c1[nH]c2ccccc2nc1-c1ccccc1NCc1cccs1
9 | inactive | COc1cc(/C=C2\SC(=Nc3ccccc3OC)NC2=O)ccc1F
10 | inactive | COc1ccccc1N=C1NC(=O)/C(=C/c2ccc(F)cc2)S1
11 | inactive | COc1ccccc1/C=C1\SC(=Nc2ccccc2OC)NC1=O
12 | inactive | COc1cc(/C=C2\SC(=Nc3ccc(F)cc3)NC2=O)ccc1O
13 | inactive | COc1ccccc1N=C1NC(=O)/C(=C/C(C)C)S1
14 | inactive | COc1ccccc1N=C1NC(=O)/C(=C/c2ccncc2)S1
15 | inactive | COc1ccccc1N=C1NC(=O)/C(=C/c2cccc(Cl)c2)S1
16 | inactive | COc1ccccc1N=C1NC(=O)/C(=C/c2ccc(C)cc2)S1
17 | inactive | COc1ccccc1N=C1NC(=O)/C(=C/c2ccc(-c3cccnc3)cc2)S1
18 | inactive | O=C(Nc1ccccc1-c1nc2ccccc2[nH]c1=O)c1ccccn1
19 | inactive | COc1ccccc1N=C1NC(=O)/C(=C/c2ccc(OC)c(OC)c2)S1
20 | inactive | CC(C)c1ccc(NC(=O)c2cccs2)c(-c2nc3ccccc3[nH]c2=O)c1
21 | inactive | O=C(Nc1ccccc1-c1nc2cc(F)c(F)cc2[nH]c1=O)c1cccs1
22 | inactive | COc1ccccc1N=C1NC(=O)/C(=C/c2ccc3c(c2)OC(F)(F)O3)S1
23 | inactive | COc1ccccc1N=C1NC(=O)/C(=C/c2ccc(F)c(F)c2)S1
24 | inactive | COc1ccc(/C=C2\SC(=Nc3ccccc3OC)NC2=O)cc1
25 | inactive | COc1ccc(/C=C2\SC(=Nc3ccccc3OC)NC2=O)c(O)c1
26 | inactive | COc1ccccc1N=C1NC(=O)/C(=C/c2ccccn2)S1
27 | inactive | COc1ccc(-n2ncc3cnc(Nc4ccc(N5CCN(C)CC5)c(OC)c4)nc32)cc1

Row | % substrate conversion (lower = inhibition) | SMILES
28 | inactive | COc1cc(/C=C2\SC(=Nc3ccc(Cl)cc3)NC2=O)ccc1O
29 | inactive | COc1ccccc1N=C1NC(=O)/C(=C/c2ccc(Cl)c(Cl)c2)S1
30 | inactive | COc1ccc(C(=O)Nc2ccccc2-c2nc3ccccc3[nH]c2=O)cc1
31 | inactive | COc1ccccc1N=C1NC(=O)/C(=C/c2cnn(C)c2)S1
32 | inactive | COc1cc(/C=C2\SC(N)=NC2=O)ccc1O
33 | inactive | COc1ccccc1Nc1nc(O)c(/C=C2/C=c3ccccc3=N2)s1
34 | inactive | COc1cc(/C=C2\SC(=NC(C)(C)C)NC2=O)ccc1O
35 | inactive | O=C(Nc1cc(Cl)ccc1-c1nc2ccccc2[nH]c1=O)c1cccs1
36 | inactive | O=C(Nc1ccccc1-c1nc2ccccc2[nH]c1=O)c1ccncc1
37 | inactive | COc1ccccc1N=C1NC(=O)/C(=C/c2ccc(C#N)cc2)S1
38 | inactive | O=C(Nc1ccc(OC(F)(F)F)cc1-c1nc2ccccc2[nH]c1=O)c1cccs1
39 | inactive | COc1ccccc1N=C1NC(=O)/C(=C/c2cccc(F)c2)S1
40 | inactive | COc1ccccc1N=C1NC(=O)/C(=C/c2ccc(Cl)cc2)S1
41 | inactive | COc1cc(/C=C2\SC(=NC(C)C)NC2=O)ccc1O
42 | inactive | COc1ccccc1N=C1NC(=O)/C(=C/c2ccc(OC(F)(F)F)cc2)S1
43 | inactive | O=C(Nc1ccc(Cl)cc1-c1nc2ccccc2[nH]c1=O)c1cccs1
44 | inactive | O=C(Nc1ccccc1-c1nc2ccccc2[nH]c1=O)C1CCCCC1
45 | inactive | COc1ccccc1N=C1NC(=O)/C(=C/c2cc(Cl)cc(Cl)c2O)S1
46 | inactive | COc1cc(/C=C2\SC(=Nc3cccnc3)NC2=O)ccc1O
47 | inactive | COc1ccccc1N=C1NC(=O)/C(=C/c2ccc3c(c2)OCCO3)S1
48 | inactive | COc1cc(/C=C2\SC(=Nc3ccncc3)NC2=O)ccc1O
49 | inactive | COc1ccccc1N=C1NC(=O)/C(=C/c2nc(C)cs2)S1
50 | inactive | COc1ccc(N=C2NC(=O)/C(=C/c3ccc(O)c(OC)c3)S2)cc1

Row | % substrate conversion (lower = inhibition) | SMILES
51 | inactive | COc1cc(/C=C2\SC(=Nc3ccccc3OC)NC2=O)ccc1O
52 | inactive | O=C(Nc1ccccc1-c1nc2ccccc2[nH]c1=O)c1cccs1
53 | inactive | COc1cc(/C=C2/SC(=Nc3ccc(O)cc3)NC2=O)ccc1O
54 | inactive | O=C(Nc1ccc(F)cc1-c1nc2ccccc2[nH]c1=O)c1cccs1
55 | inactive | COc1ccccc1N=C1NC(=O)/C(=C/c2cccnc2)S1
56 | inactive | COc1cccc(/C=C2\SC(=Nc3ccccc3OC)NC2=O)c1
57 | inactive | COc1ccccc1N=C1NC(=O)/C(=C/C2CCCCC2)S1
58 | inactive | O=C(Nc1cc(F)ccc1-c1nc2ccccc2[nH]c1=O)c1cccs1
59 | inactive | COc1ccccc1N=C1NC(=O)/C(=C/c2ccccc2Cl)S1
60 | inactive | O=C(Nc1ccccc1-c1nc2ccccc2[nH]c1=O)c1cccc(F)c1
61 | inactive | COc1ccccc1N=C1NC(=O)/C(=C/c2cc(C)on2)S1
62 | inactive | COc1ccccc1N=C1NC(=O)CS1
63 | inactive | COc1ccccc1N=C1NC(=O)/C(=C/c2ccc(O)cc2)S1
64 | inactive | O=C1NC(=NCc2ccccc2)S/C1=C/c1ccc(O)cc1
65 | inactive | COc1ccccc1N=C1NC(=O)/C(=C/c2ccccc2F)S1
66 | inactive | COc1ccccc1N=C1NC(=O)/C(=C/c2ccc3c(c2)OCO3)S1
67 | inactive | COc1ccccc1N=C1NC(=O)/C(=C/c2ccccc2)S1
68 | inactive | COc1ccccc1N=C1NC(=O)/C(=C/c2cccn2C)S1
69 | inactive | COc1cc(/C=C2\SC(=Nc3ccccc3F)NC2=O)ccc1O
70 | inactive | O=C(Nc1ccccc1-c1nc2ccccc2[nH]c1=O)c1cccnc1
71 | inactive | Nc1ccccc1-c1nc2ccccc2[nH]c1=O
72 | inactive | COc1ccccc1N=C1NC(=O)/C(=C/c2ccc(C(C)C)cc2)S1
